Compound activity as filed in PubChem BioAssay.
MC4R ag barr – agonists of human melanocortin 4 receptor (MC4R) beta-arrestin; U2OS MC4R beta-arrestin complementation, luminescence; percent of melanotan II response, DMSO zero; activation, % at 8.9 µM; P32245; 0.98% of 360,000 active; AID 540308;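 active = activation above a per-plate cutoff, the mean activation of sample wells on that plate plus 3 SD, cut at about 8% in these data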
Calb FLC – affects C. albicans growth with fluconazole; AID 1979; growth inhibition, % (no concentration beside the values); C. albicans CaCi-2 + fluconazole, Alamar Blue growth, 48 h; 0.57% of 300,000 active;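 active = growth inhibition above about 58% in most replicates, limit read from the data, passing the limit was not always enough; inconclusive = exactly half the replicates above a set limit; inactive = most replicates below a set limit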;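 note: all wells also contain fluconazole at 8 µg/ml as a sub-toxic cotreatment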
TAG inh – inhibitors of triacylglycerol accumulation; inhibition, % at 12.5 µM; H9c2 cells, Nile Red lipid (TAG) fluorescence; cells loaded with 200 µM oleic acid; AID 651582; 0.66% of 230,000 active;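 active = pattern-corrected inhibition of lipid staining of at least 50% with the nuclear-stain viability signal not falling by more than 50%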
GalR3 antagonist – human GalR3 antagonism | HEK293 GalR3-CNG cAMP membrane potential fluorescence; galR3 body fused to GalR1 C-terminus | 0.44% of 360,000 active | O60755 | inhibition, % at 3 µM;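 active = inhibition above the screen-wide average plus 3 SD, cut at about 13% in these data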;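 note: forskolin and galanin both at EC90 stimulate the cells; cAMP rise reported by CNG channel membrane potential dye signal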
Target sequence (O60755 1-299 limits assumed): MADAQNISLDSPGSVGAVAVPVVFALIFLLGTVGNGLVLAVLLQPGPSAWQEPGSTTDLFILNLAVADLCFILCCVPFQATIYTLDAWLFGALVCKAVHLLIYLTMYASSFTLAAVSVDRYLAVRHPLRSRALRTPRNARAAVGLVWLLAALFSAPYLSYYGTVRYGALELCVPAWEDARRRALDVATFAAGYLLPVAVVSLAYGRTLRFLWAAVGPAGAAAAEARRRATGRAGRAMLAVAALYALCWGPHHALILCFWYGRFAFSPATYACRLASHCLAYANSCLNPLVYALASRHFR
Efflux pump mplx – blocks antifungal efflux pumps in multiplex yeast assay; S. cerevisiae Candida pump triplex, Nile Red efflux; inhibition, % at 10 µM; 0.44% of 330,000 active;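 active = plate passing quality check with inhibition over a set limit, or well fluorescence over plate mean plus 4 SD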;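 note: Nile Red retained in pooled yeast measured as flow cytometry median fluorescence; higher means more Nile Red kept so more efflux inhibition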
MC4R antagonist – blocks human MC4R cAMP signaling; MC4R-expressing cells, MTII-stimulated cAMP, LANCE TR-FRET; P32245; inhibition, % at 6.5 µM; 0.48% of 360,000 active; AID 540295;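 active = inhibition above its plate's cutoff, the mean of tested wells on that plate plus 3 SD, cut at about 29% in these data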
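System: U2OS-MC4R stable cell line; Technique: Eu-cAMP/anti-cAMP TR-FRET, emission 671 nm; Repeats: single well per compound; Also added: Melanotan II; Dosing: one concentration, 6.5 µM nominal; Schedule: 30-min compound, 1-h challenge, 1-h detection, room temperature.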
U2OS cAMP counter – U2OS forskolin cAMP inhibition counter-screen; inhibition, % at 6.5 µM; parental U2OS, LANCE TR-FRET; 26% of 1,600 active; shares compounds with MC4R antagonist;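 active = mean inhibition over triplicates above the low-control well mean plus 3 SD, set per campaign, cut at about 13% in these data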;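 note: signal is single emission at 671 nm which falls as cellular cAMP rises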
MC4R antag conf – human MC4R cAMP antagonism confirmation. shares compounds with MC4R antagonist. MC4R-expressing cells, MTII-stimulated cAMP, TR-FRET. inhibition, % at 6.5 µM. 27% of 1,600 active. AID 602195; in the data active = inhibition above about 29%
Each line names hits and unclear results; the compound was inactive in the other large screens (follow-up assays come after a bar, where shown); ! = not active in a repeat. Hits are enriched below; roughly 2.9% of the tested compounds scored in any of these assays.

CC1CCCN(S(=O)(=O)c2ccc(NC(=O)CNC3CCCC3)cc2)C1 (stereo not given)	none (no result: TAG inh)
O=C(O)C12CC3CC(C1)CC(n1ncc(NCc4ccccc4)c(Cl)c1=O)(C3)C2	MC4R antagonist 32 | U2OS cAMP counter inactive | MC4R antag conf inactive
Cc1cc(NC(=O)COc2ccc3ccccc3c2Br)no1	MC4R antagonist 46 (no result: Calb FLC) | U2OS cAMP counter 20 | MC4R antag conf 35
CCOC(=O)/C=C/C(=O)Nc1cccc([N+](=O)[O-])c1	MC4R antagonist 34.2 (no result: GalR3 antagonist) | U2OS cAMP counter 25.8 | MC4R antag conf 60.1
Cc1cccc(C)c1-c1ccc(CN2C(CC(C)C)C(=O)N(Cc3cn(CC4CCCCC4)nn3)CCS2(=O)=O)cc1 (stereo not given)	none (no result: Calb FLC, Efflux pump mplx)
CCOC(=O)c1c(-c2ccc(C)o2)csc1NC(=O)COC(=O)c1cccs1	MC4R antagonist 31 | U2OS cAMP counter inactive | MC4R antag conf inactive
COc1cc(NC(=O)c2csc(-c3ccncc3)n2)cc(C(=O)Nc2cccc(C(F)(F)F)c2)c1	MC4R antagonist 39! | U2OS cAMP counter inactive | MC4R antag conf inactive
O=C(Nc1nnc(C2CCCC2)s1)C1CCN(S(=O)(=O)c2ccc(Cl)cc2)CC1	MC4R antagonist 29.9 (no result: TAG inh) | U2OS cAMP counter inactive | MC4R antag conf inactive
CC(C)=CCC[C@H](C)C[C@@H]1Cc2[nH][nH]c(=O)c2[C@H](c2ccc(F)cc2)O1	none (no result: MC4R ag barr, Calb FLC, TAG inh, Efflux pump mplx, MC4R antagonist)
CCN1CCN(C(c2cccc(OC)c2)c2sc3nc(C)nn3c2O)CC1 (stereo not given)	none (no result: TAG inh)
COc1cccc(-c2nc(-c3ccncc3)no2)c1	none (no result: TAG inh)
CN1CCc2c(sc3nc(SCC(N)=O)n(-c4ccccc4)c(=O)c23)C1	none
O=C(Nc1cccc(-c2csc(Nc3cccc(C(F)(F)F)c3)n2)c1)c1ccccc1	MC4R antagonist 42 | U2OS cAMP counter inactive | MC4R antag conf inactive
O=c1c2c(-c3cccs3)csc2[nH]c(=S)n1-c1ccccc1	MC4R antagonist 31 | U2OS cAMP counter 18 | MC4R antag conf 33
COc1ccc(-c2ccc3c(c2)C2CC3CCN2)cc1 (stereo not given)	none (no result: Calb FLC, Efflux pump mplx)
O=[N+]([O-])c1cccnc1S(=O)(=O)c1ccccc1	Calb FLC 92, MC4R antagonist 33 (no result: TAG inh) | U2OS cAMP counter 14 | MC4R antag conf 38
CNC(=O)C(C)c1ncc(C(F)(F)F)cc1Cl (stereo not given)	MC4R antagonist 31 (no result: TAG inh) | U2OS cAMP counter inactive | MC4R antag conf inactive
C[C@H]1CN([C@@H](C)CO)C(=O)CCCn2cc(nn2)CO[C@@H]1CN(C)C(=O)c1ccc2ccn(C)c2c1	none (no result: MC4R ag barr, Calb FLC, TAG inh, Efflux pump mplx, MC4R antagonist)
COc1ccc([C@H]2N[C@]3(CCCN(CC4CCCCC4)C3=O)[C@H]3C(=O)N(Cc4ccccc4)C(=O)[C@@H]23)cc1	none (no result: Calb FLC, Efflux pump mplx)
CCc1nnc(NC(=O)c2nc(S(=O)(=O)Cc3ccc(C)cc3)ncc2Cl)s1	MC4R antagonist 30.9 (no result: TAG inh) | U2OS cAMP counter 22.9 | MC4R antag conf 38.9
CC(CCC(=O)NN)C1CCC2C3CCC4CC(O)CCC4(C)C3CCC12C (stereo not given)	none (no result: Calb FLC, Efflux pump mplx)
CCCCNc1c(-c2cccc(-c3ccc(OC)cc3)c2)nc2cc(C)ccn12	MC4R antagonist 34 (no result: Calb FLC) | U2OS cAMP counter 30 | MC4R antag conf 56
Cc1ccc(N2CCN(C(C(=O)Nc3c(C)cccc3C)c3cccc(F)c3)CC2)cc1 (stereo not given)	none (no result: MC4R ag barr, Calb FLC, TAG inh, Efflux pump mplx, MC4R antagonist)
CCC1NC(=O)c2cccnc2-n2c1nc1ccc(F)cc1c2=O (stereo not given)	none (no result: Calb FLC, Efflux pump mplx)
CCCOc1ccccc1C1CC(=O)NC2=C1C(=O)CCC2 (stereo not given)	none
C[C@H](CO)N1C[C@H](C)[C@@H](CN(C)C(=O)CCC(F)(F)F)OCc2cn(nn2)CCCC1=O	none (no result: MC4R ag barr, Calb FLC, TAG inh, Efflux pump mplx, MC4R antagonist)
CS(=O)(=O)c1ccc(Cl)c(NC(=O)COC(=O)CNC(=O)c2ccc(Br)o2)c1	MC4R antagonist 32 | U2OS cAMP counter inactive | MC4R antag conf inactive
